Assay [1] deals with cGMP-specific 3',5'-cyclic phosphodiesterase (Canis lupus familiaris, UniProt O77746). Kind of assay: Inhibition of canine lung PDE5 using [3H]cGMP incubated for 30 mins by scintillation analysis. In a few lines:
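Radiolabeled nucleotide method using PDE5 isolated from canine lung. Started with [³H]cGMP plus unlabeled cGMP, 37 °C for 30 min, stopped by boiling 1.5 min. Crotalus atrox venom step at 37 °C for 30 min, column separation, eluate counted by scintillation.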

The nature of assay [2]: Selectivity for bovine retina PDE6 to canine lung PDE5.
The test system of another assay is Corpus cavernosum. Kind of assay: Relaxation effect on phenylephrine-induced contractile response in isolated rabbit corpus cavernosum. The class given is functional. The conditions noted are these: Oryctolagus cuniculus. In a few lines: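 Isolated rabbit corpus cavernosum strips in organ baths. High-KCl (120 mM) PSS contraction checked twice, then phenylephrine (5 × 10⁻⁶ M) gave a tonic contraction. Once stable, test compound (10⁻¹⁰–10⁻⁶ M) or vehicle added at 30 min intervals. EC30 derived from the logarithmic concentration–inhibition curve.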

Each structure is given as a SMILES string.

A word on the IC50: it is the midpoint of a concentration-inhibition curve. Take `COc1ccc(CNc2nc(N3CCC[C@H]3CO)ncc2C=O)cc1Cl`: the midpoint of inhibition in assay [1], the IC50, lay at 33 nM.
A word on the EC30: it is the concentration at which the effect reaches the 30% level. As to `COc1ccc(Cn2c(=O)cc(C)c3cnc(N4CCC[C@H]4CO)nc32)cc1Cl`, in assay [1], the IC50 was 0.86 nM. Also, the Selectivity ratio in assay [2] came to 2300. This compound also yielded an EC30 in the assay on Corpus cavernosum of 0.85 nM.
With `COc1ccc(Cn2c(=O)cc(-c3ccccn3)c3cnc(N4CCC[C@H]4CO)nc32)cc1Cl`, in assay [1], the IC50 was 1.7 nM. Moreover, the Selectivity ratio in assay [2] was 1900.
Regarding `COc1ccc(Cn2c(=O)cc(-c3nccn3C)c3cnc(N4CCC[C@H]4CO)nc32)cc1Cl`, in assay [1], the IC50 came out at 7.2 nM.
Regarding `COc1ccc(CNc2nc(N3CCC[C@H]3CO)ncc2C(=O)c2nccn2C)cc1Cl`, the midpoint of inhibition in assay [1], the IC50, lay at 12 nM.
On the same count and under the same terms, the value for `COc1ccc(CNc2nc(N3CCC[C@H]3CO)ncc2C(=O)CCN2CCOCC2)cc1Cl` was 2.9 nM.
`COc1ccc(CNc2nc(N3CCC[C@H]3CO)ncc2C(=O)c2ccccn2)cc1Cl` returned a concentration for half-maximal inhibition (IC50) in assay [1] of 12 nM.
Compound `COc1ccc(Cn2c(=O)cc(CCN3CCOCC3)c3cnc(N4CCC[C@H]4CO)nc32)cc1Cl` returned an IC50 in assay [1] of 0.98 nM. Besides, the Selectivity ratio in assay [2] came to 1600. Moreover, in the assay with Corpus cavernosum, the 30% effect level (EC30) was put at 8.6 nM.
On to `COc1ccc(CNc2nc(N3CCC[C@H]3CO)ncc2C(C)=O)cc1Cl`, for which half-maximal inhibition in assay [1] (IC50) was put at 5.2 nM.
Consider `COc1ccc(Cn2c(=O)ccc3cnc(N4CCC[C@H]4CO)nc32)cc1Cl`, for which the IC50 in assay [1] turned out to be 3.3 nM. The Selectivity ratio in assay [2] worked out at 850. This compound also displayed an EC30 in the assay on Corpus cavernosum of 2.2 nM.
Regarding `CCCc1nn(C)c2c(=O)[nH]c(-c3cc(S(=O)(=O)N4CCN(C)CC4)ccc3OCC)nc12` [SILDENAFIL], it took 8.7 nM to reach the 30% level in the assay on Corpus cavernosum (EC30).
Compound `COc1ccc(CNc2nc(N3CCC[C@H]3CO)ncc2C(=O)c2cc(OC)c(OC)c(OC)c2)cc1Cl` had an IC50 in assay [1] of 0.21 nM. Also, the Ratio IC50 in assay [2] turned out to be 5700. The EC30 in the assay on Corpus cavernosum is over 100 nM.

(Values after ChEMBL document CHEMBL3400122, “8-(3-chloro-4-methoxybenzyl)-8H-pyrido[2,3-d]pyrimidin-7-one derivatives as potent and selective phosphodiesterase 5 inhibitors” (Bioorg Med Chem Lett, 2015).)
